# Assay outcomes (PubChem)
# This excerpt belongs to a sample that is enriched for hits.
# HCT116 bCat-KO – beta-catenin-lacking colon tumor cell growth suppression. HCT116 beta-catenin knockout viability, CellTiter-Glo, 60 h; stronger effect = lower value. viability, % at 10 µM. 140,000 compounds, 1.5% hits. AID 818;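 active = viability at or under a set limit, the compound median less 4 SD, cut at about 6% in these data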;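 note: 0% = Hyamine 1622 control at 20 µM and 100% = untreated cell control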
# PTEN del growth – growth suppressors of cells with PTEN tumor suppressor deletion; viability, % at 10 µM; 140,000 compounds, 1.2% hits; HCT116 PTEN-null viability, CellTiter-Glo, 60 h; stronger effect = lower value;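 active = viability at or below a set limit, 4 SD under the median of all tested compounds, cut at about 3.7% in these data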;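 note: PTEN knockout HCT116 line with beta catenin targeted HCT116 as companion control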
# HUVEC inhibit – human endothelial cell proliferation inhibition; AID 648; viability, % at 10 µM (by protocol); HUVEC proliferation, CellTiter-Glo luminescence, 72 h; stronger effect = lower value; 86,000 compounds, 1.1% hits;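 active = viability at or below 30%; inactive = viability above 30%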;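 note: 100% = median luminescence of DMSO-only cell control wells on each plate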
# Fibroblast inh – blocks proliferation of human lung fibroblasts. LL 47 human lung fibroblast viability, ATP luminescence; stronger effect = lower value. viability, % at 10 µM. 85,000 compounds, 1.1% hits. AID 719;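 active = viability at or below 50% in the single dose screen; inactive = viability above 50%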;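 note: compound exposure lasted 72 h before the ATP readout; 100% = median luminescence of untreated cell-only wells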
#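 Material: Human LL 47 lung fibroblast cells | Input: 1,150 cells/well | Buffer or medium: IMEM plus 15% FBS | Compound dosing: 0.1% DMSO in all compound wells | Times: Overnight cell rest, 72 h compound treatment at 37 °C | Signal: CellTiter-Glo luminescence measuring cellular ATP | Measure: % viability versus median cells-only luminescence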
# Pyk2 oligo antag – antagonists of human Pyk2 oligomerization. Q14289. Q293 cells, Pyk2 FERM NanoBiT luminescence; stronger effect = lower value. z-score (the deposit names both 25 µM and 10 µM). 99,000 compounds, 0.83% hits;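 active = Z-score of -3 or lower, scaled per plate to the spread of control and sample wells; inactive = z-score above -3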;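 note: negative z-score means lost luminescence so less FERM oligomerization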
# Target sequence (Q14289 whole entry, looked up): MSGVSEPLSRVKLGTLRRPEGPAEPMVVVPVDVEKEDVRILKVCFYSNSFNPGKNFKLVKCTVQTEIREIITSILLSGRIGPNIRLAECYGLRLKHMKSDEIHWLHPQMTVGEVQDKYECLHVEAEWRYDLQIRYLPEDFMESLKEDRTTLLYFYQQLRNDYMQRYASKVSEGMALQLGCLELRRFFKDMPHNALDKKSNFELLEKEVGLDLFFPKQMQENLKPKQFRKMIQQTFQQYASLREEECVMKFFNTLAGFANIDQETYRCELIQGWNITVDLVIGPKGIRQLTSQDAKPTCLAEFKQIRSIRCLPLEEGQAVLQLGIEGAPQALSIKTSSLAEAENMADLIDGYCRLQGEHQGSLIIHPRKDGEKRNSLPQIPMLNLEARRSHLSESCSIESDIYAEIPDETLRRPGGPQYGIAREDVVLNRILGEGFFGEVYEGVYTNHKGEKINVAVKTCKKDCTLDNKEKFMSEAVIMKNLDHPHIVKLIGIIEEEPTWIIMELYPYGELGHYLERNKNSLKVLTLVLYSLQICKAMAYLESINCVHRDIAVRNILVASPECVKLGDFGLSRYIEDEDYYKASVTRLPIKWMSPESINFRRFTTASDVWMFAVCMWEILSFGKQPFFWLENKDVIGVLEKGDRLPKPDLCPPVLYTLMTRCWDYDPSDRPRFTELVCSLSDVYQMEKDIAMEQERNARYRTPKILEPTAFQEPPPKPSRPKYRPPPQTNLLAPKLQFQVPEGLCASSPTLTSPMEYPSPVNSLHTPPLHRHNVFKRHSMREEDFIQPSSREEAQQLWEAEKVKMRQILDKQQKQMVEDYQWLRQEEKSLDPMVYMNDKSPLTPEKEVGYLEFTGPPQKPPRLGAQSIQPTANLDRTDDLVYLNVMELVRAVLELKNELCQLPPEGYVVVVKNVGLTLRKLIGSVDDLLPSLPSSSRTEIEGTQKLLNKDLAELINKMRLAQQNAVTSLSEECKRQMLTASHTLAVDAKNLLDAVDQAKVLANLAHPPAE
# H69AR growth 86K – growth inhibitors of human H69AR lung tumor cells | H69AR lung tumor viability, ATP luminescence, 72 h; stronger effect = lower value | viability, % at 10 µM | 85,000 compounds, 6% hits | AID 598;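 active = viability at or below 40%; inactive = viability above 40%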;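 note: multidrug resistant small cell line overexpressing MRP-1 efflux transporter; 100% = mean luminescence of untreated control wells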
# * = called active by the depositor; . = no result given.
SMILES,HCT116 bCat-KO,PTEN del growth,HUVEC inhibit,Fibroblast inh,Pyk2 oligo antag,H69AR growth 86K
CCc1cc(-c2n[nH]c(=S)n2-c2ccccc2C)cs1,85,97,.,.,-1.2,.
[O-][n+]1onc2c3ccnnc3ccc21,91,93,104,92,-0.21,38*
COCCN(C(=O)CCl)C(C(=O)NC1CCCCC1)c1ccccc1C (stereo not given),5.2*,3.2*,.,.,.,.
COc1cc(NC(=O)c2ccccc2-c2ccccc2)cc(OC)c1,92,87,.,.,-1.1,.
CCn1c2ccccc2c2nnc(SCCCn3c(=O)[nH]c4ccccc43)nc21,59,78,59,93,-3.5*,23*
Cc1ccc(C(=O)CSC2=C(C#N)C(c3ccco3)C3=C(CCCC3=O)N2)cc1 (stereo not given),19,18,50,60,-0.32,19*
c1ccc2c(c1)[nH]c1c(NCC3CCCO3)ncnc12 (stereo not given),72,80,87,93,2.5,70
COc1ccc2[nH]c(=O)c(CN(Cc3cccs3)Cc3nnnn3C(C)(C)C)cc2c1,79,82,85,102,1.9,72
Cc1cc(C)c2nc(NNC(=O)c3ccc(S(=O)(=O)N4CC(C)CC(C)C4)cc3)sc2c1 (stereo not given),9,12,.,.,.,.
CCN(CC)C(=S)Nc1ccc(Cl)c(Cl)c1,92,91,.,.,.,.
COc1ccc(/C=C2\CN(Cc3ccccc3)C/C(=C\c3ccc(OC)cc3OC)C2=O)c(OC)c1,4.8*,2.7*,.,.,-0.18,.
COc1nc(-c2ccccc2)ccc1-c1noc(-c2ccccc2)n1,96,95,93,102,-1.5,72
Cc1c(Br)cc(C(=O)OC2CCN(C)CC2)c(C)c1C,76,83,78,91,0.12,3.8*
C/C(=N\NC(=S)NC1CCCCC1)c1ccccc1,79,92,.,.,.,.
CC(c1ccccc1)N(NC(=O)C(O)(c1ccccc1)c1ccccc1)C(=O)c1ccccc1 (stereo not given),36,1.7*,.,.,.,.
CCOc1ccccc1C(=O)NC(C)c1ccc2c(c1)OCO2 (stereo not given),23,26,65,97,-1.1,24*
CN(C)S(=O)(=O)c1ccc(Cl)c(NC(=O)c2ccncc2)c1,88,91,.,.,.,.
CCCCNC(=S)Nc1cc([N+](=O)[O-])ccc1C,85,87,.,.,.,.
CCCc1nc2oc3c(NCCN(C)C)ncnc3c2c2c1CCCC2,2.0*,1.8*,39,4.3*,1.1,8.9*
CCc1cc(-c2[nH]ncc2-c2ccc3c(c2)OCO3)c(O)cc1O,48,45,9.7*,71,-2.1,79
Cc1cc(C)n(-c2nc3ccccc3c(=O)n2OCC(=O)Nc2c(C)cccc2C)n1,48,68,97,95,-0.02,78
COC(=O)c1ccc2c(=O)n(CC3CCCO3)c(SCC(=O)Nc3ccccc3OC)nc2c1 (stereo not given),77,66,86,113,-1.8,83
CCOC(=O)c1c(CNCCN(CC)CC)n(C)c2cc(Br)c(OC)cc12,56,59,45,84,0.56,33*
CCc1ccccc1NC(=O)COc1cccc2ccc(C)nc12,99,96,.,.,.,.
CCOC(=O)c1c(C)[nH]c(C(=O)CN2C(=O)NC(CC)(c3ccccc3)C2=O)c1C (stereo not given),75,62,100,94,-0.34,37*
SMILES,HCT116 bCat-KO,PTEN del growth,HUVEC inhibit,Fibroblast inh,Pyk2 oligo antag,H69AR growth 86K
Cc1ccnc(N2CCC(C(=O)NNC(=O)c3ccccc3C)CC2)n1,95,94,.,.,0.25,.
FC(F)(F)c1cc(-c2ccccc2)nc(NCc2cccnc2)n1,80,82,81,82,-3.4*,76
Cc1ccc(S(=O)(=O)/C(C#N)=C/c2c(N3CCC(C(N)=O)CC3)nc3c(C)cccn3c2=O)cc1,95,94,74,91,-2.4,81
COc1ccc(/C=C/C(=O)c2ccc(Cl)s2)cc1O,3.4*,4,.,.,-2.1,.
CCCCC(=O)Nc1ccc(C(=O)Nc2ccc(S(=O)(=O)N3CCCC3)cc2)cc1,89,94,93,42*,-1.1,63
COc1ccc(C(=O)/C=C/c2ccc(OC)c(O)c2)c(F)c1,5.6*,6,.,.,-1.6,.
COc1cc(/C=C(\C#N)c2nc3ccccc3[nH]2)cc(Br)c1OCc1ccc(F)cc1,2.1*,2.1*,.,.,0.08,.
CCOC(=O)c1[nH]c(C)c(C(=O)Nc2ccc(C)cc2C)c1C,29,23,67,64,.,38*
O=C(Nc1nccs1)c1ccc(Cl)c(S(=O)(=O)N2CCCCC2)c1,78,75,86,102,-1.2,53
OCCNc1c2ccccc2nc2c(F)c(F)c(F)c(F)c12,1.5*,1.1*,.,.,.,.
COC(=O)c1ccc(CO/N=C(\NC(C)=O)c2nonc2NC(C)=O)cc1,84,89,.,.,.,.
O=C(CN1CCCC(O)C1)N1c2ccccc2Sc2ccc(C(F)(F)F)cc21 (stereo not given),94,91,97,95,-0.56,109
Cc1ccc(CN(C#N)c2nc(C)cc(C)n2)cc1,90,94,93,97,-1.7,100
CN(Cc1ccccc1)C(=O)CCSc1nc(-c2ccc3c(c2)OCO3)cc(C(F)(F)F)n1,69,62,95,105,-0.9,77
Cn1c(=O)c(=O)n(C)c2cc(S(=O)(=O)N3CCc4ccccc43)ccc21,80,79,100,83,-0.4,74
O=C(NCc1ccco1)c1nc2c(nnn2Cc2ccccc2Cl)c(=O)[nH]1,8,7,14*,31*,-1.9,25*
C/C(=N\O)C(=O)C(CN1CCCCC1)CN1CCCCC1,100,82,74,15*,-0.94,0.4*
O=C(Nc1cccc(Cl)c1)c1cc(S(=O)(=O)NCCc2ccc(Cl)cc2)ccc1F,48,27,.,.,.,.
CC1N=C2c3ccccc3N=C(SCc3cc(=O)n4ccccc4n3)N2C1=O (stereo not given),.,.,90,104,.,78
Cc1ccc(/C=C/C(=O)OCC(=O)Nc2cccc(S(=O)(=O)N(C)C)c2)o1,92,94,.,.,.,.
COc1ccc(-n2c(=O)c3ccccc3n(CC(=O)NC3CCCC3)c2=O)cc1,75,81,100,104,1,101
CN(C)c1ccc(NC(=O)CSc2nc3ccccc3c(=O)n2C2CCCCC2)cc1,85,75,99,108,-1.3,78
COc1ccc(-c2onc(C)c2-c2ccccc2)c(O)c1,50,52,85,95,-2.9,31*
COc1ccc(CN2C(=O)C(O)(CC(=O)c3ccc4c(c3)OCO4)c3ccccc32)cc1OC (stereo not given),49,28,105,105,0.42,28*
O=C(COC(=O)c1cccnc1Cl)c1cccc(Cl)c1,97,96,101,104,0.99,96
CC(=O)N1CCc2c(sc(NC(=O)c3ccc4c(c3)OCCO4)c2C#N)C1,24,29,63,55,.,24*
Cc1nc(NC(=O)CSc2nc3cccnc3n2Cc2ccccc2)sc1C,76,89,33,51,-1.2,18*
